Experimental findings from ChEMBL document CHEMBL1152423, “Development of N-[11C]methylamino 4-hydroxy-2(1H)-quinolone derivatives as PET radioligands for the glycine-binding site of NMDA receptors” (Bioorg Med Chem, 2009) are described below.

Data set [1] addresses Glutamate NMDA receptor. Put plainly: Displacement of [3H]MDL-105519 from glycine binding site of NMDA receptor in rat cortical membrane by liquid scintillation counting. It counts as cell membranes. An outline of the steps:
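Washed rat cortical membranes in 50 mM Tris–HCl (pH 8.0) were incubated 45 min at 4 °C with [3H]MDL-105,519 (2 nM) plus buffer or displacer. Nonspecific binding was defined with excess unlabeled glycine. Samples were filtered on GF/B, washed three times with ice-cold buffer, and counted by liquid scintillation. Ki came from three determinations, each in triplicate.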
A general note: Displacement assays read how much labelled ligand stays bound in the presence of the test substance.

Data set [2] has as its system Blood. Briefly: Biodistribution in ddY mouse blood assessed per gram of tissue at 7.4 MBq, iv after 1 min by gamma counting. The conditions noted are these: in vivo. It is filed as ADME, organism-based. An outline of the steps: (§1)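 ddY mice (35–45 g) received about 7.4 MBq of [11C]radioligand in 0.2 ml into the tail vein and were decapitated at 1 or 30 min. Blood, cerebrum and cerebellum were gamma-counted with decay correction and expressed as % injected dose/g; tissue/blood ratios were derived. n=3 or 5.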

The nature of data set [3]: Biodistribution in ddY mouse cerebrum assessed per gram of tissue at 7.4 MBq, iv after 1 min by gamma counting. It is filed as ADME, organism-based. Conditions: in vivo. An outline of the steps: as §1
In data set [4] the test system is Cerebellum. Briefly: Biodistribution in ddY mouse cerebellum assessed per gram of tissue at 7.4 MBq, iv after 1 min by gamma counting. It is filed as ADME, organism-based. The conditions noted are these: in vivo. An outline of the steps: as §1
Data set [5] concerns Blood. Put plainly: Biodistribution in ddY mouse blood assessed per gram of tissue at 7.4 MBq, iv after 30 mins by gamma counting. It counts as ADME, organism-based. Conditions: in vivo, 0.5 h. An outline of the steps:
as §1

A short description of data set [6]: Biodistribution in ddY mouse cerebrum assessed per gram of tissue at 7.4 MBq, iv after 30 mins by gamma counting. The conditions noted are these: in vivo, 0.5 h. It is filed as ADME, organism-based. An outline of the steps: as §1
The test system of data set [7] is Cerebellum. Briefly: Biodistribution in ddY mouse cerebellum assessed per gram of tissue at 7.4 MBq, iv after 30 mins by gamma counting. The conditions noted are these: in vivo, 0.5 h. It counts as ADME, organism-based. An outline of the steps: as §1
A short description of data set [8]: Ratio of drug level in cerebrum to blood of ddY mouse at 7.4 MBq, iv after 1 min. It counts as ADME, organism-based. An outline of the steps: as §1
The nature of data set [9]: Ratio of drug level in cerebellum to blood of ddY mouse at 7.4 MBq, iv after 1 min. It is filed as ADME, organism-based. An outline of the steps: as §1
A short description of data set [10]: Ratio of drug level in cerebrum to blood of ddY mouse at 7.4 MBq, iv after 30 mins. It counts as ADME, organism-based. An outline of the steps: as §1
A short description of data set [11]: Ratio of drug level in cerebellum to blood of ddY mouse at 7.4 MBq, iv after 30 mins. It is filed as ADME, organism-based. An outline of the steps: as §1
For data set [12], the target named is Glutamate NMDA receptor. Briefly: Binding affinity to glycine binding site of NMDA receptor in rat brain. It counts as tissue-based.
Data set [13] can be described thus: n-Octanol-sodium phosphate buffer partition coefficient, log D at pH 7.4 after 15 mins by shake-flask method. It is filed as physicochemical. An outline of the steps:
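Compound (1–2 mg) was shaken 15 min at ambient temperature in n-octanol and 10 mM phosphate buffer (pH 7.4). The mixture was centrifuged at 2500 rpm for 5 min, and both layers were analysed by HPLC (n=3).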

The target of data set [14] is T1, Glutamate NMDA receptor (Rattus norvegicus) (UniProt P35439+Q00959+Q00960+Q00961+Q62645+Q8VHN2+Q9R1M7). Briefly: Binding affinity to glycine binding site of NMDA receptor in hippocampus of rat brain by autoradiography. It counts as tissue-based. Conditions: tested as the 11C-labelled form. An outline of the steps: (§2)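 Rat brain sagittal sections were preincubated 30 min at 25 °C in 50 mM Tris–HCl (pH 7.4), then incubated 30 min at 25 °C with the [11C]radioligand (1.59–2.13 nM). Sections were rinsed twice for 3 min in cold buffer, dipped in cold water, dried, and exposed to imaging plates for 60 min. Nonspecific binding was taken with the corresponding unlabeled ligand; specific binding is given per region.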

Data set [15] concerns the target T1, Glutamate NMDA receptor (Rattus norvegicus). Briefly: Binding affinity to glycine binding site of NMDA receptor in cerebral cortex of rat brain by autoradiography. It counts as tissue-based. The conditions noted are these: tested as the 11C-labelled form. An outline of the steps: as §2
For data set [16] the target is unchanged. Put plainly: Binding affinity to glycine binding site of NMDA receptor in thalamus of rat brain by autoradiography. It is filed as tissue-based. Conditions: tested as the 11C-labelled form. An outline of the steps: as §2
The target is the same in data set [17]. Briefly: Binding affinity to glycine binding site of NMDA receptor in striatum of rat brain by autoradiography. It is filed as tissue-based. Conditions: tested as the 11C-labelled form. An outline of the steps: as §2
Data set [18] has the same target. Briefly: Binding affinity to glycine binding site of NMDA receptor in cerebellum of rat brain by autoradiography. It is filed as tissue-based. The conditions noted are these: tested as the 11C-labelled form. An outline of the steps:
as §2

The target is the same in data set [19]. Briefly: Binding affinity to glycine binding site of NMDA receptor in hippocampus of rat brain by autoradiography in presence of glycine. It is filed as tissue-based. Conditions: tested as the 11C-labelled form. An outline of the steps:
(§3)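 Hippocampal binding on rat brain slices: 30 min at 25 °C in 50 mM Tris–HCl (pH 7.4) with [11C]radioligand (1.59–2.13 nM), with or without a glycine-site drug (agonists at 1 mM). Slices were rinsed, dried and exposed to imaging plates for 60 min. PSL with drug was divided by PSL without drug to give % total binding, averaged over at least triplicate sections from three animals.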

The target is the same in data set [20]. Put plainly: Binding affinity to glycine binding site of NMDA receptor in hippocampus of rat brain by autoradiography in presence of glycine-site agonist D-serine. It is filed as tissue-based. The conditions noted are these: tested as the 11C-labelled form. An outline of the steps:
as §3

Data set [21] shares this target. Briefly: Binding affinity to glycine binding site of NMDA receptor in hippocampus of rat brain by autoradiography in presence of glycine-site antagonist L-703717. It counts as tissue-based. The conditions noted are these: tested as the 11C-labelled form. An outline of the steps: as §3
For data set [22] the target is unchanged. Briefly: Binding affinity to glycine binding site of NMDA receptor in hippocampus of rat brain by autoradiography in presence of glycine-site antagonist methoxy-MDL-104653. It is filed as tissue-based. Conditions: tested as the 11C-labelled form. An outline of the steps: as §3
For data set [23] the target is unchanged. Briefly: Binding affinity to glycine binding site of NMDA receptor in hippocampus of rat brain by autoradiography in presence of glycine-site antagonist MDL-105519. It is filed as tissue-based. The conditions noted are these: tested as the 11C-labelled form. An outline of the steps: as §3
Data set [24] is described as follows: Plasma protein binding in rat at 0.67 to 0.89 […] after 30 mins by ultrafiltration. It is filed as ADME, cell-free. The conditions noted are these: read-out: PPB (converted). An outline of the steps:
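Rat serum was diluted 10-fold in 66 mM phosphate buffer (pH 7.4) containing [11C]radioligand (0.67–0.89 MBq) and incubated 30 min at 30 °C. It was then ultrafiltered by centrifugation at 2000 rpm for 15 min. Radioactivity in whole plasma and in filtrate was counted to give % bound (mean, n=3).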

pKi: −log10 of the molar value. Active and inactive are the calls of the source. The rule behind the calls is not given here.

Consider `CNc1cc(Cl)cc2[nH]c(=O)c(-c3cccc(OC)c3)c(O)c12`, for which the pKi on Glutamate NMDA receptor [1] was 6.15.

On to `[11CH3]Nc1ccc(Cc2cccc(-c3c(O)c4ccc(Cl)cc4[nH]c3=O)c2)cc1`, for which the Drug uptake in the data set with Blood [2] is 13.08 %ID; in [3], 0.4 %ID; in the data set on Cerebellum [4], 0.48 %ID; in the data set with Blood [5], 3.93 %ID/g; in [6] it was 0.17 %ID/g; with Cerebellum [7], 0.23 %ID/g. For the same molecule, the results for the Kp at 1 min in data set [8] and in data set [9] were 0.031 and 0.037, respectively. The Kp at 0.5 h in [10] was 0.043; in data set [11] it was 0.058.

The molecule `COc1cccc(-c2c(O)c3c(N)cc(Cl)cc3[nH]c2=O)c1` showed a pKi on Glutamate NMDA receptor [1] of 6.92.

For `COc1cccc(-c2c(O)c3c(I)cc(Cl)cc3[nH]c2=O)c1`, the pKi at Glutamate NMDA receptor [12] is 7.99.

Molecule `CNc1ccc(Cc2cccc(-c3c(O)c4ccc(Cl)cc4[nH]c3=O)c2)cc1` showed a pKi at Glutamate NMDA receptor [1] of 7.93. In data set [13], the logD at 0.25 h was determined as 3. For the same molecule, the Activity in [14] is 70%; in data set [18], 30%; in data set [19], 46%; in [20], 46%; in data set [21] it was 58%; in [22], 58%. Also, in data set [23], the Activity came to 58%. Besides, the result in data set [15], in data set [16] and in [17] was Active.

Take `CCc1cc(Cl)cc2[nH]c(=O)c(-c3cccc(O[11CH3])c3)c(O)c12`: the Drug uptake is recorded as 29.16 %ID in the data set with Blood [2]; 0.5 %ID in data set [3]; 0.72 %ID with Cerebellum [4]; 10.66 %ID/g in the data set on Blood [5]; 0.32 %ID/g in [6]; 0.44 %ID/g in the data set on Cerebellum [7]. Besides, the values for the Kp at 1 min in [8] and in data set [9] were 0.018 and 0.026, respectively. The Kp at 0.5 h in data set [10] amounted to 0.03; in data set [11], 0.042.

At Glutamate NMDA receptor [1], `CCc1cc(Cl)cc2[nH]c(=O)c(-c3cccc(N(C)C)c3)c(O)c12` showed a pKi of 7.46.

`COc1ccc(Cc2cccc(-c3c(O)c4ccc(Cl)cc4[nH]c3=O)c2)cc1`: at Glutamate NMDA receptor [1], the pKi was 8.29. Moreover, in data set [13], the logD at 0.25 h worked out at 3.47. Also, the fraction unbound at 0.5 h in [24] was 0.06.

The term pKi denotes the Ki on a negative log10 scale, so that one unit is a factor of ten. For orientation: Kp means tissue or fluid exposure divided by exposure in the circulation. One may read the logD as lipophilicity at a set pH, counting ionised and neutral species. A low value points to a more hydrophilic compound.
